Results from ChEMBL document CHEMBL3992517 (J Med Chem, 2017).
Active and inactive are the calls of the source. The calls are words filed in the database; no cut-off is given here.

How the values were obtained:
K562 [1] = assay: Antiproliferative activity against human K562 cells after 48 hrs by Alamar blue dye based neubauer hemocytometer method; format: functional, cell-based; details: K562, 48 h
In short: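 K562 human chronic myelogenous leukemia cells, mycoplasma-negative, grown at 37 °C in 5% CO2 in RPMI 1640 with 10% FBS, penicillin/streptomycin and L-glutamine. Cells were exposed to compound for 48 h and then counted on a Neubauer hemocytometer. IC50 is the concentration giving 50% growth inhibition, taken as the mean of at least three independent determinations (SD < 10%).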

[2] = (§1) Inhibition of porcine tubulin polymerization after 45 mins by turbidometric method; design: species or system Sus scrofa
K562 [3] = assay: Cell cycle arrest in human K562 cells assessed as accumulation at G2/M phase up to 30 nM after 24 hrs by propidium iodide staining-based flow cytometry
NCI-H292 = assay: Antiproliferative activity against human NCI-H292 cells after 72 hrs by SRB assay; format: functional; details: NCI-H292, 72 h
In short: (§2)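 Cell panel screen (93 tumour lines listed in text; 94 in the table), run to the DTP NCI sulforhodamine B protocol. Concentrations from 0.0001 to 10 µM. GI50 is the molar concentration giving 50% growth inhibition relative to the initial seeding number, taken from log-transformed data. zScore is reported per cell line.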

PBMC = assay: Cytotoxicity against human PBMC after 72 hrs by SRB assay; format: cell-based
In short: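 Resting, non-proliferating peripheral blood mononuclear cells were included in the panel and quantified by sulforhodamine B staining.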

SK-BR-3 = assay: Antiproliferative activity against human SK-BR-3 cells after 72 hrs by SRB assay; format: functional; details: SK-BR-3, 72 h; in short: as §2
JAR = assay: Antiproliferative activity against human JAR cells after 72 hrs by SRB assay; format: functional; in short: as §2
COLO-678 = assay: Antiproliferative activity against human COLO-678 cells after 72 hrs by SRB assay; format: functional; details: COLO-678, 72 h; in short: as §2
IMR-90 = assay: Antiproliferative activity against human IMR90 cells after 72 hrs by SRB assay; format: functional; details: IMR-90, 72 h; in short: as §2
HT-29 = assay: Antiproliferative activity against human HT-29 cells after 72 hrs by SRB assay; format: functional; details: HT-29, 72 h; in short: as §2
PANC-1 = assay: Antiproliferative activity against human PANC1 cells after 72 hrs by SRB assay; format: functional; details: PANC-1, 72 h; in short: as §2
Sus scrofa = organism: Sus scrofa; assay: as §1
SK-LMS-1 = assay: Antiproliferative activity against human SKLMS1 cells after 72 hrs by SRB assay; format: functional; details: SK-LMS-1, 72 h; in short: as §2
RD = assay: Antiproliferative activity against human RD cells after 72 hrs by SRB assay; format: functional; in short: as §2
Caco-2 = assay: Antiproliferative activity against human Caco2 cells after 72 hrs by SRB assay; format: functional; details: Caco-2, 72 h; in short: as §2
Panc1005 = assay: Antiproliferative activity against human Panc 10.05 cells after 72 hrs by SRB assay; format: functional; details: Panc1005, 72 h; in short: as §2
MG-63 = assay: Antiproliferative activity against human MG63 cells after 72 hrs by SRB assay; format: functional; details: MG-63, 72 h; in short: as §2
JIMT-1 = assay: Antiproliferative activity against human JIMT1 cells after 72 hrs by SRB assay; format: functional; details: JIMT-1, 72 h; in short: as §2
SK-N-AS = assay: Antiproliferative activity against human SK-N-AS cells after 72 hrs by SRB assay; format: functional; in short: as §2
[4] = Antiproliferative activity against human CLS439 cells after 72 hrs by SRB assay; format: functional; details: CLS439, 72 h; in short: as §2
NCI-H82 = assay: Antiproliferative activity against human NCI-H82 cells after 72 hrs by SRB assay; format: functional; details: NCI-H82, 72 h; in short: as §2
[5] = biological target: Tubulin beta-5 chain (Homo sapiens) (UniProt P07437); assay: Competitive binding affinity to beta-tubulin in human K562 cells assessed as disappearance of EBI-protein adducts at 20 to 40 uM preincubated for 2 hrs followed by EBI addition measured after 1.5 hrs by Western blot analysis; format: cell-based
Chain of Tubulin beta-5 chain (Homo sapiens) (P07437 whole entry): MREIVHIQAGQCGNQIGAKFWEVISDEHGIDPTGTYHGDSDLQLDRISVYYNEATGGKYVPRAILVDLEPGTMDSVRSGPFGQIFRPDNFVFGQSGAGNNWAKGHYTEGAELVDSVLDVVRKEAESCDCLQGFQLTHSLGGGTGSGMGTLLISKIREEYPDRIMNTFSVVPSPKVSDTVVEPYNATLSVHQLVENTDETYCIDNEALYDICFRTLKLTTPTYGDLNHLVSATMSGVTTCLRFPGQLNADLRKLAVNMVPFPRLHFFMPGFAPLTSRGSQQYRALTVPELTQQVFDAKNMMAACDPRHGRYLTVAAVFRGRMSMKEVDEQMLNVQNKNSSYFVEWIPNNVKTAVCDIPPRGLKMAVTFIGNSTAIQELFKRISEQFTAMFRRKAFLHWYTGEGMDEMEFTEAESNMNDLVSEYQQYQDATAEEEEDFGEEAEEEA

IC50 (K562 [1]) [nM] | IC50 [2] [nM] | SMILES | also measured
> 10000 | > 10000 | COc1cccc(N2CCN(C(=O)Nc3ccccc3Oc3ccccc3)CC2)c1 | 
390 |  | N#Cc1ccc(N2CCN(C(=O)N3c4ccccc4Sc4ccccc43)CC2)cc1 | 
7 | 360 | COc1cccc(N2CCN(C(=O)N3c4ccccc4Oc4cc(C#N)ccc43)CC2)c1 | Activity (K562 [3]): Active; GI50 (NCI-H292): 6.7 nM; Activity (PBMC): Non-Toxic; GI50 (SK-BR-3): 1.5 nM; GI50 (JAR): 1.7 nM; GI50 (COLO-678): 7.5 nM; GI50 (IMR-90): 1.6 nM; GI50 (HT-29): 6.4 nM; GI50 (PANC-1): 6.5 nM; inhibition (Sus scrofa): Dose-dependent effect; GI50 (SK-LMS-1): 5.9 nM; GI50 (RD): 1.7 nM; GI50 (Caco-2): 7.9 nM; GI50 (Panc1005): 1.7 nM; GI50 (MG-63): 1.5 nM; GI50 (JIMT-1): 5.9 nM; GI50 (SK-N-AS): 1.4 nM; GI50 [4]: 7.8 nM; GI50 (NCI-H82): 1.6 nM
1 |  | CC[C@]1(O)C[C@H]2CN(CCc3c([nH]c4ccccc34)[C@@](C(=O)OC)(c3cc4c(cc3OC)N(C)[C@H]3[C@@](O)(C(=O)OC)[C@H](OC(C)=O)[C@]5(CC)C=CCN6CC[C@]43[C@@H]65)C2)C1 | 
840 | 10700 | COc1ccccc1N1CCN(C(=O)N2c3ccccc3CCc3ccccc32)CC1 | 
3130 | 14300 | COc1ccc(N2CCN(C(=O)N3c4ccccc4Oc4ccccc43)CC2)cc1 | 
20 | 690 | COc1cccc(N2CCN(C(=O)N3c4ccccc4Oc4ccccc43)CC2)c1 | 
3700 | 3380 | COc1ccc(N2CCN(C(=O)N3c4ccccc4Oc4cc(C#N)ccc43)CC2)cc1 | 
5000 | > 10000 | COc1cccc(N2CCN(CC(=O)N3c4ccccc4Oc4ccccc43)CC2)c1 | 
30 | 920 | COc1cccc(N2CCN(C(=O)N3c4ccccc4Sc4ccc(Cl)cc43)CC2)c1 | 
> 60000 | > 10000 | O=C(N1CCN(c2ccc(C(F)(F)F)cc2)CC1)N1c2ccccc2Oc2ccccc21 | 
90 | 510 | COc1ccccc1N1CCN(C(=O)N2c3ccccc3Sc3ccc(Cl)cc32)CC1 | 
3700 |  | COc1ccc(N2CCN(C(=O)N3c4ccccc4Sc4ccccc43)CC2)cc1 | 
> 70000 | > 10000 | O=C(N1CCN(c2ccc([N+](=O)[O-])cc2)CC1)N1c2ccccc2Oc2ccccc21 | 
20 | 550 | COc1cccc(N2CCN(C(=O)N3c4ccccc4Sc4ccccc43)CC2)c1 | 
30 | 320 | COc1ccccc1N1CCN(C(=O)N2c3ccccc3Oc3cc(C#N)ccc32)CC1 | 
9000 | > 10000 | COc1ccccc1N1CCN(CC(=O)N2c3ccccc3Oc3ccccc32)CC1 | 
1900 | > 10000 | COc1ccc(N2CCN(C(=O)N3c4ccccc4Sc4ccc(Cl)cc43)CC2)cc1 | 
30 | 1380 | O=C(N1CCN(c2ccccc2)CC1)N1c2ccccc2Oc2ccccc21 | 

IC50 (K562 [1]) [nM] | IC50 [2] [nM] | SMILES | also measured
450 | 2830 | COc1ccccc1N1CCN(C(=O)N2c3ccccc3C=Cc3ccccc32)CC1 | 
180 | 900 | COc1cccc(N2CCN(C(=O)N3c4cc(Cl)ccc4Oc4ccc(Cl)cc43)CC2)c1 | 
30 | 800 | COc1cccc(N2CCN(C(=O)N3c4ccccc4Oc4ccc(Cl)cc43)CC2)c1 | 
20 | 640 | COc1ccccc1N1CCN(C(=O)N2c3ccccc3Oc3ccccc32)CC1 | 
130 | 1190 | COc1ccccc1N1CCN(C(=O)N2c3cc(Cl)ccc3Oc3ccc(Cl)cc32)CC1 | 
130 | 810 | O=C(N1CCN(c2ccccc2)CC1)N1c2ccccc2Sc2ccccc21 | 
630 | 830 | O=C(N1CCN(c2ccc(Cl)cc2)CC1)N1c2ccccc2Oc2ccccc21 | 
> 10000 | > 10000 | COc1ccccc1N1CCN(C(=O)Nc2ccccc2Oc2ccccc2)CC1 | 
1390 |  | Cc1ccc(N2CCN(C(=O)N3c4ccccc4Oc4ccccc43)CC2)cc1 | 
> 20000 | > 10000 | N#Cc1ccc(N2CCN(C(=O)N3c4ccccc4Oc4ccccc43)CC2)cc1 | 
30 | 620 | COc1ccccc1N1CCN(C(=O)N2c3ccccc3Oc3ccc(Cl)cc32)CC1 | 
6000 | 8530 | COc1cccc(CNC(=O)N2c3ccccc3Oc3ccccc32)c1 | 
20 | 600 | COc1ccccc1N1CCN(C(=O)N2c3ccccc3Sc3ccccc32)CC1 | Activity [5]: Active
940 | 3560 | COc1cccc(N2CCN(C(=O)N3c4ccccc4C=Cc4ccccc43)CC2)c1 | 
19000 | 9000 | COc1ccc(CNC(=O)N2c3ccccc3Oc3ccccc32)cc1 | 
> 10000 | > 10000 | COc1ccc(N2CCN(C(=O)Nc3ccccc3Oc3ccccc3)CC2)cc1 | 
18000 | > 10000 | COc1cccc(N2CCN(C(=O)N(c3ccccc3)c3ccccc3)CC2)c1 | 
> 80000 | > 10000 | COc1ccc(NC(=O)N2c3ccccc3Oc3ccccc32)cc1 | 

SMILES | IC50 (K562 [1]) [nM] | IC50 [2] [nM] | also measured
c1ccc2c(c1)Nc1ccccc1O2 [PHENOXAZINE] | 16800 |  | 
